For 27 variants, nonsense suppression results are on record in the RNAGym collection of RNA variant scans (doi:10.1101/gad.245936.114).

Sequences and labels used below:
B1: tRNA (parent)
chain: CUCUCGGUAGCCAAGUUGGUUUAAGGCGCAAGACUUUAAUUUAUCACUACGAAAUCUUGAGAUCGGGCGUUCGACUCGCCCCCGGGAGAUUUUUUCCUCGAGCAA

Variants at the floor of the assay were thinned out.

Variants of B1 are the subject of the series. Nature of the series: nonsense suppression (GFP-seq) (ratio to wild type); higher = more function; SUP4oc tRNA, yeast GFP reporter sort-seq. The gist of the method: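 Nonsense suppression (GFPSEQ) is the median GFP/RFP ratio of each sorting bin, weighted by the variant's estimated share of cells in that bin and expressed relative to the unmutated parent tRNA. Yeast strains carried genome-integrated variants of an ochre-suppressor tRNA from a library with ~3% random mutations, plus a galactose-driven GFP ochre reporter and RFP, and were grown in raffinose/galactose medium containing 80 mg/L adenine. Cells were sorted into GFP/RFP bins, each bin was Illumina-sequenced (phred ≥30), and variants were kept only with ≥100 reads and ≥30 cells.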
With CUCUCGGUAGCCAAGUUGGUUUAAGGCGCUAGACUUUAAUUUAUCACUACGAAAGCUUGAGAUCGGGCGUUCGACUCCCCCCCGGGAGCUUUUUUCCUCGAGCAA, the nonsense suppression is no more than 0.026.

As to CUCUCGGUAGCCAAGUUGGUUUAAGGCGCAGGACUUUAAUUUAUCACUACGAAAUCUUGAGAUCGGGCGUUCGACUCGCCCCCAGGAGAUUUUUUCCUCGAGCAA, the nonsense suppression was no more than 0.026.

CUCUCGGUAGCCAAGUUGGUUUAAGGCGCAGGACUUUAAUUUAUCACUACGAAAUCUUGCGAUCGGGCGUUCGACUCGCCCCCGGGAGAUUUUUUCCUCGAGCAA: the nonsense suppression is 0.177.

As to CUCUCGGUAGCCAAGUUGGUUUAAGGCGCAGGACUUUAAUUUAUCACUACGAAAUCAUGAGAUCGGGCGUUCGACUCGCCCCCGGGAGAUUUUUUCCUCGAGCAA, the nonsense suppression stood at 0.136.

For the variant CUCUCGGUAGCCAAGUUGGUUUAAGGCGCUAGACUUUAAUUUAUCACUACGAAAUCUUGAGAUCGGGCGUUCGACGCGCCCCCGGGAGAUUUUUUCCUCGAGCAA, the nonsense suppression is 0.0538.

With CUCUCGGUAGCCAAGUUGGUUUAAGGCGCAGGACUUUAAUUUAUCACUACGAACUCUUGAGAUCGGGCGUUCGACUCGCCCCCGGGAGAUUUUUUCCUCGAGCAA, the nonsense suppression worked out at 0.0977.

CUCUCGGUAGCCAAGUUGGUUUAAGGCGCAGGACUUUAAUUUAUCACUACGAAUUCUUGAGAUCGGGCGUUCGACUCGCCCCCGGGAGAUUUUUUCCUCGAGCAA: the nonsense suppression stood at 0.627.

In the case of CUCUCGGUAGCCAAGUUGGUUUAAGGCGCUAGACUUUAAUUUAUCACUACGAAAUCUUGAGAACGGGCGUUCGACUCGCCCCCGGGAGAUUUUUUCCUCGAGCAA, the nonsense suppression is 0.157.

With CUCUCGGUAGCCAAGUUGGUUUAAGGCGCAGGGCUUUAAUUUAUCACUACGAAAUAUUGAGAUCUGGCGUUCGACUCGCCCCCGGGAGAUUUUUUCCUCGAGCAA, the nonsense suppression was no more than 0.026.

On to CUCUCGGUAGCCAAGUUGGUUUAAGGCGCAGGACUUUAAUUUAUCACUACGAAAUCUUGAGAUCGGGCGUUCGACUCGUCCCCGGGAGAUUUUUUCCUCGAGCAA, for which the nonsense suppression was 0.77.

In the case of CUCUCGGUAGCCAAGUUGGUUUAAGGCGCACGACUUUAAUUUAUCACUACGAAAUCUUGUGAUCGGGCGUUCGACUCGCCCCCGGGAGAUUUUUUCCUCGAGCAA, the nonsense suppression came out at 0.222.

On to CUCUCGGUAGCCAAGUUGGUUUAAGGCGCAGGACUUUAAUUUAUCACUACGAAAUCUUGAGAUCGGCCGUUCGACUCGCCCCCGAGAGAUUUUUUCCUCGAGCAA, for which the nonsense suppression was no more than 0.026.

Consider CUCUCGGUAGCCAAGUUGGUUUAAGGCGCUAGACUUUAAUUUAUCACUACGAAAUCUUGAAAUCGGGCGUUCGACUCGCCCCCGGGAGAUUUUUUCCUCGAGCAA, for which the nonsense suppression came out at 0.0365.

In the case of CUCUCGGUAGCCAAGUUGGUUUAAGGCGCACGACUUUAAUUUAUCACUACGAAAUCUUGAGAUCGGGCGUUGGACUCUCCCCCGGGAGAUUUUUUCCUCGAGCAA, the nonsense suppression is no more than 0.026.

With CUCUCGGUAGCCAAGUUGGUUUAAGGCGCUAGACUUUAAUUUAUCACUACGAAAUCUUGAGAUCGGGCCUUUGACUCGCCCCCGGGAGAUUUUUUCCUCGAGCAA, the nonsense suppression was no more than 0.026.

With CUCUCGGUAGCCAAGUUGGUUUAAGGCGCACUACUUUAAUUUAUCACUACGAAAUCUUGAGAUCGGGCGUUCGACUCGCCCCCGGGAGAUUUUUUCCUCGAGCAA, the nonsense suppression is no more than 0.026.

As to CUCUCGGUAGCCAAGUUGGUUUAAGGCGCAGGACUUUAAUUUAUCACUACGAAAUCUUGAGAUCGGGCGUUCGACUCGCCCUCGGGAGAUUUUUUCCUCGAGCAA, the nonsense suppression was determined as 0.25.

Regarding CUCUCGGUAGCCAAGUUGGUUUAAGGCGCAGGACUUUAAUUUAUCACUACGAAAUCUUGAGAUCGGGCGUUCGACUCGCCCCAGGGAGAUUUUUUCCUCGAGCAA, the nonsense suppression was determined as 0.0481.

As for CUCUCGGUAGCCAAGUUGGUUUAAGGCGCAGGACUUUAAUUUAUCACUACGAAAUCUUGAGAUCGGGCGUUCGACUCGCCCCUGGGAGAUUUUUUCCUCGAGCAA, the nonsense suppression amounted to 0.0743.

CUCUCGGUAGCCAAGUUGGUUUAAGGCGCAGGACUUUAAUUUAUCACUACGAAAUCUUGAGAUCGGUCGUUCGGCGCGCCACCGGGAGAUUUUUUCCUCGAGCAA: the nonsense suppression is no more than 0.026.

Consider CUCUCGGUAGCCAAGUUGGUUUAAGGCGCUAGACUUUAAUUUAUCACUACGAAAUCUUGAGAUCGGGCUUUCGACUCGCUCCCGGGAGAUUUUUUCCUCGAGCAA, for which the nonsense suppression was no more than 0.026.

For the variant CUCUCGGUAGCCAAGUUGGUUUAAGGCGCAGGACUUUAAUUUAUCACUACGAAAUCCUGAGAUCGGGCGUUCGACUCACCCCCGGAAGAUUUUUUCCUCGAGCAA, the nonsense suppression is no more than 0.026.

As for CUCUCGGUAGCCAAGUUGGUUUAAGGCGCAGGACAUUAAUUUAUCACUACGAAAUCUUGAGAUCGGGCGUUCGACUCGCCCCCGGGAGAUUUUUUCCUCGAGCAA, the nonsense suppression turned out to be 0.0292.

For the variant CUCUCGGUAGCCAAGUUGGUUUAAGGCGCAGGACCUUAAUUUAUCACUACGAAAUCUUGAGAUCGGGCGUUCGACUCGCCCCCGGGAGAUUUUUUCCUCGAGCAA, the nonsense suppression was 0.0321.

Consider CUCUCGGUAGCCAAGUUGGUUUAAGGCGCACGACUUUAAUUUAUCACUACGAAAUCUUGAGAUCGCGCGUUCGACUCGCCCCCGUGAGAUUUUUUCCUCGAGCAA, for which the nonsense suppression was no more than 0.026.

Consider CUCUCGGUAGCCAAGUUGGUUUAAGGCGCUAGACUUUAAUUUAUCACUACGAAAUCUAGAGAUCGGGCGUUCGACUCUCCCCCGGGAGAUUUUUUCCUCGAGCAA, for which the nonsense suppression came to 0.776.

CUCUCGGUAGCCAAGUUGGUUUAAGGCGCAGGACUUUAAUUUAUCACUACGAAAUCUUGAGAUCGGGCGUUCGAAUCGCCCCCGGGAGAUUUUUUCCUCGAGCAA: the nonsense suppression is 1.06.
